# Key:
# Cavia porcellus [1] = experiment: Antihistaminic activity against Dunkin-Hartley guinea pig assessed as protection against histamine-induced bronchospasm at 10 mg/kg, po; type: functional
# Summary of the method: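 Male Dunkin Hartley guinea pigs (250–300 g), fasted 12 h, six per group. Dosed orally in 1% CMC, then challenged with histamine aerosol (0.2% aqueous histamine acid chloride) sprayed from a pocket nebulizer into a closed cage. Preconvulsion onset time was recorded, and animals stable beyond 6 min counted as protected. Mean preconvulsion time vs control expressed as % protection.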
# Mus musculus [2] = experiment: Sedative-hypnotic activity in Swiss Albino mouse assessed as CNS depression at 5 mg/kg, po after 2 hrs; type: functional
# Summary of the method: (§1)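 The basal motor activity score was recorded first. Compound was then given orally in 1% CMC, and scores were taken at 1, 2 and 3 h post-dose. % reduction in motor activity = [(A−B)/A]×100, with A the basal score and B the post-treatment score. Significance was tested by Student's t-test.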
# Mus musculus [3] = experiment: Sedative-hypnotic activity in Swiss Albino mouse assessed as CNS depression at 5 mg/kg, po after 3 hrs; type: functional; summary of the method: as §1
# Mus musculus [4] = experiment: Sedative-hypnotic activity in Swiss Albino mouse assessed as CNS depression at 5 mg/kg, po after 1 hr; type: functional; summary of the method: as §1
# Cavia porcellus [5] = experiment: Antihistaminic activity against Dunkin-Hartley guinea pig assessed as protection against histamine-induced bronchospasm at 10 mg/kg, po
Structure (SMILES),Activity (Cavia porcellus [1]) [%],Activity (Mus musculus [2]) [%],Activity (Mus musculus [3]) [%],Activity (Mus musculus [4]) [%],Activity (Cavia porcellus [5]) [%]
Cc1ccccc1-n1c(=O)c2ccccc2n2c(N3CCCC3)nnc12,68.81,14,7,10,–
Cc1ccccc1-n1c(=O)c2ccccc2n2c(CCl)nnc12,68.56,13,4,8,–
Cc1ccccc1-n1c(=O)c2ccccc2n2c(C)nnc12,72.45,14,8,11,–
CCc1nnc2n(-c3ccccc3C)c(=O)c3ccccc3n12,70.78,14,9,13,–
CCCc1nnc2n(-c3ccccc3C)c(=O)c3ccccc3n12,69.47,17,8,13,–
Cc1ccccc1-n1c(=O)c2ccccc2n2c(N3CCOCC3)nnc12,70.33,15,10,10,–
Cc1ccccc1-n1c(=O)c2ccccc2n2c(CN3CCNCC3)nnc12,70.7,13,9,12,–
Cc1ccccc1-n1c(=O)c2ccccc2n2c(CN3CCN(C)CC3)nnc12,72.05,18,10,12,–
Cc1ccccc1-n1c(=O)c2ccccc2n2c(CN3CCCCC3)nnc12,69.47,16,9,13,–
Cc1ccccc1-n1c(=O)c2ccccc2n2cnnc12,69.87,11,5,9,–
CN(C)CCC(c1ccc(Cl)cc1)c1ccccn1.O=C(O)/C=C\C(=O)O (centres undefined) [CHLORPHENIRAMINE MALEATE],–,32,22,37,71

# Source: ChEMBL document CHEMBL1154432, “Synthesis and pharmacological investigation of novel 4-(2-methylphenyl)-1-substituted-4H-[1,2,4]triazolo[4,3-a]quinazolin-5-ones as new class of H(1)-antihistaminic agents” (2008)
